# Experimental data from ChEMBL document CHEMBL1811848 (Bioorg Med Chem Lett, 2011).
# The source made the active and inactive calls. The calls are words filed in the database; no cut-off is given here.
# Legend:
# [1] = target: T1, Peroxisome proliferator-activated receptor delta (Homo sapiens) (UniProt Q03181); test: Transactivation of human PPARdelta expressed in human HepG2 cells co-transfected with PPRE3-TK-Luc by luciferase reporter gene assay; format: cell-based
# T1 sequence (whole entry): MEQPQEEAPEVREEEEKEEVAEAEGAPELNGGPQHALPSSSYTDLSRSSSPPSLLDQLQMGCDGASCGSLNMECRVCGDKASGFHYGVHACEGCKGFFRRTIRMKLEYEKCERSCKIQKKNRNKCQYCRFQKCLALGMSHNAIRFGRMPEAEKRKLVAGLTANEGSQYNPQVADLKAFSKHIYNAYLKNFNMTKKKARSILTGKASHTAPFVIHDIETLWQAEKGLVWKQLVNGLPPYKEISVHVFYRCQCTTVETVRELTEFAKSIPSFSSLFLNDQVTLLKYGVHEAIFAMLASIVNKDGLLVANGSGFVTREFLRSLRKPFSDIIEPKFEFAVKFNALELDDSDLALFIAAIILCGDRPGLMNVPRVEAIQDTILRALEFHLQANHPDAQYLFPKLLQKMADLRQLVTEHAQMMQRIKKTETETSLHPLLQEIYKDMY
# How it was run: (§1)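 HepG2 cells transfected with pSG5 vector carrying hPPARα, hPPARγ or hPPARδ cDNA, co-transfected with PPRE3-TK-luc. Firefly luciferase activity measured with a commercial kit. β-galactosidase activity read on an ELISA reader. Controls: WY14643 (α), rosiglitazone (γ), GW501516 (δ).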
# [2] = target: T2, Peroxisome proliferator-activated receptor alpha (Homo sapiens, UniProt Q07869); test: Transactivation of human PPARalpha expressed in human HepG2 cells co-transfected with PPRE3-TK-Luc by luciferase reporter gene assay; format: cell-based
# T2 sequence (Q07869 whole entry): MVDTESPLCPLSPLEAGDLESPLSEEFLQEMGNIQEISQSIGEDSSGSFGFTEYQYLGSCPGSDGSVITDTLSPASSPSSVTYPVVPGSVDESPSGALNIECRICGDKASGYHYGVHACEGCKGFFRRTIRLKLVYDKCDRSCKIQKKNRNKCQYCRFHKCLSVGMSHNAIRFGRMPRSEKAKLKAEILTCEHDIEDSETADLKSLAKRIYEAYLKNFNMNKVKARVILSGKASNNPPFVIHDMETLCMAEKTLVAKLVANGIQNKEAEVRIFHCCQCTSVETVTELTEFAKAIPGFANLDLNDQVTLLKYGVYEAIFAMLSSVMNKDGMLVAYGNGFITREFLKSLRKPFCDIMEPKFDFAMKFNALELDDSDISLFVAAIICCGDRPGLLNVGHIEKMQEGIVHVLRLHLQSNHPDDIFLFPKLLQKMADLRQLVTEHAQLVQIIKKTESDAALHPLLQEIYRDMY
# [3] = target: T3, Peroxisome proliferator-activated receptor gamma (Homo sapiens, UniProt P37231); test: Transactivation of human PPARgamma expressed in human HepG2 cells co-transfected with PPRE3-TK-Luc by luciferase reporter gene assay; format: cell-based; how it was run: as §1
# T3 sequence (P37231 whole entry): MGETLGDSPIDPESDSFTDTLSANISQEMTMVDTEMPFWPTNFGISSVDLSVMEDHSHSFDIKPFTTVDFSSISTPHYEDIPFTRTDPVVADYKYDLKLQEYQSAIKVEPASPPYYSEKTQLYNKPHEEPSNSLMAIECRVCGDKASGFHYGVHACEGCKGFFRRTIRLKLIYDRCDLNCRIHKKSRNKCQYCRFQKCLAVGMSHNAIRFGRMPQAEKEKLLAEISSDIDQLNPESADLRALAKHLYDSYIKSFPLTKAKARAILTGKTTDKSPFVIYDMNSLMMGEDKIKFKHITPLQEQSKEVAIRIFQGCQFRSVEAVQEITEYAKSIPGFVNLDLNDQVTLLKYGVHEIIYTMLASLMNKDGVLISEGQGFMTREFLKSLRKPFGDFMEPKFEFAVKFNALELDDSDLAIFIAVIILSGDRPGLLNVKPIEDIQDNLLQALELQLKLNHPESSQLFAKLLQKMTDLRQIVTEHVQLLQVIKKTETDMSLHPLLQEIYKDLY
# [4] = target: T4, Peroxisome proliferator-activated receptor alpha (Homo sapiens) (UniProt Q07869); test: Transactivation of human PPARalpha expressed in human HepG2 cells co-transfected with PPRE3-TK-Luc by luciferase reporter gene assay relative to WY14643; format: cell-based
# T4 sequence (whole entry): T2 sequence (Q07869 whole entry)
# How it was run: (§2)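 Same HepG2 hPPARα or hPPARγ / PPRE3-TK-luc luciferase transactivation assay. Efficacy expressed as percent of maximal response, normalized to 100% for the reference agonist: WY-14643 for α, rosiglitazone for γ.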
# [5] = target: T5, Peroxisome proliferator-activated receptor gamma (Homo sapiens) (UniProt P37231); test: Transactivation of human PPARgamma expressed in human HepG2 cells co-transfected with PPRE3-TK-Luc by luciferase reporter gene assay relative to Rosiglitazone; format: cell-based; how it was run: as §2
# T5 sequence (whole entry): T3 sequence (P37231 whole entry)
# [6] = system: Mus musculus; test: Reduction in serum triglyceride level in Swiss albino mouse at 10 mg/kg, po administered for 6 days relative to control; format: functional; set-up: scale not given: the % may be the effect or the level left
# How it was run: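 Male Swiss albino mice aged 6–8 weeks were given 10 mg/kg/day orally for 6 days. Serum triglyceride was expressed as % change versus vehicle controls, mean of n = 6.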
# [7] = system: Mus musculus; test: Antihyperglycemic activity in db/db mouse assessed as reduction in glucose level at 3 mg/kg/day, po administered for 6 days relative to control; format: functional; set-up: scale not given: the % may be the effect or the level left
# How it was run: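 Male db/db mice aged 6–8 weeks were dosed orally once daily for 6 days. Plasma glucose was then measured and expressed as % change versus vehicle-treated controls.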
Structure (SMILES),Activity [1],EC50 [2],EC50 [3],Emax [4],Emax [5],Activity [6],Activity [7]
CCO[C@@H](Cc1ccc(OCCc2nc(-c3cccs3)oc2C)cc1)C(=O)O,inactive,0.1 nM,0.05 nM,126%,104%,78%,–
CCO[C@@H](Cc1ccc(OCCc2ccc(OS(C)(=O)=O)cc2)cc1)C(=O)O [TESAGLITAZAR],–,–,–,–,–,–,55%
CCO[C@@H](Cc1ccc(OCc2nc(-c3ccc(-c4ccccc4)s3)oc2C)cc1)C(=O)O,inactive,20 nM,3 nM,93%,104%,57%,–
CCO[C@@H](Cc1ccc(OCCc2nc(-c3ccc(-c4ccccc4)s3)oc2C)cc1)C(=O)O,inactive,22 nM,4.5 nM,–,–,62%,–
CCO[C@@H](Cc1ccc(OCCc2nc(-c3sccc3C)oc2C)cc1)C(=O)O,inactive,–,0.0001 nM,96%,192%,67%,–

# Second part, led by results:
Activity [1],EC50 [2],EC50 [3],Emax [4],Emax [5],Structure (SMILES),Activity [6],Activity [7]
inactive,3 nM,2.7 nM,147%,99%,CCO[C@@H](Cc1ccc(OCc2nc(-c3ccsc3)oc2C)cc1)C(=O)O,70%,–
inactive,1.9 nM,0.6 nM,114%,87%,CCO[C@@H](Cc1ccc(OCCc2nc(-c3ccsc3)oc2C)cc1)C(=O)O,62%,–
inactive,–,0.0003 nM,106%,88%,CCO[C@@H](Cc1ccc(OCc2nc(-c3sccc3C)oc2C)cc1)C(=O)O,72%,–
inactive,–,0.0002 nM,151%,120%,CCO[C@@H](Cc1ccc(OCc2nc(-c3ccc(C)s3)oc2C)cc1)C(=O)O,69%,67%
inactive,0.026 nM,0.0015 nM,134%,107%,CCO[C@@H](Cc1ccc(OCc2nc(-c3cccs3)oc2C)cc1)C(=O)O,72%,–
